Calls of active or inactive are those of the source. The calls are words filed in the database; no cut-off is given here.
Experiments:
[1] = Induction of hemolysis in human erythrocytes at IC50 by standard optical density assay relative to control; assay type: cell-based, Erythrocyte; details: read-out: Activity
Outline: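 Donor blood diluted in saline; RBCs spun down at 3000 rpm for 10 min and washed three times. Mixed with compound at a range of concentrations and incubated at 37°C in 5% CO2. Spun at 3000 rpm for 5 min, supernatant OD read at 570 nm. Hemolysis % calculated against saline (0%) and distilled water (100%) controls.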

HeLa [2] = test: Induction of apoptosis in human HeLa cells assessed as cytoplasmic shrinkage at IC50 by DAPI staining-based fluorescence microscopic analysis; assay type: functional, cell-based
Outline: (§1)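 Cells at 1×10^5 per coverslip exposed at IC50 concentration. Fixed in methanol:acetic acid 3:1 v/v, stained with DAPI 5 µg/mL for 20 min. Nuclear morphology viewed by fluorescence microscopy with a […].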

HeLa [3] = test: Cytotoxicity against human HeLa cells after 72 hrs by MTT assay; assay type: functional, cell-based
Outline: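 HeLa cells in DMEM with 4 mM L-glutamine, penicillin, streptomycin and 10% FBS. Seeded at 4000 cells/well, settled 24 h, then given serially diluted compound for 72 h at 37°C in 5% CO2. MTT in IMDM for 4 h, acidified ethanol lysis 15 min, A570 with 690 nm background. IC50 is 50% absorbance of untreated wells; three experiments in triplicate.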

HeLa [4] = test: Induction of morphological changes in human HeLa cells assessed as detached cells at IC50 after 24 hrs by phase contrast microscopic analysis; assay type: functional, cell-based
Outline: (§2)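 HeLa cells in DMEM with 10% FBS at 37°C, 5% CO2. […] Morphology compared with untreated cells under phase contrast microscope.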

HeLa [5] = test: Induction of apoptosis in human HeLa cells assessed as chromatin condensation at IC50 by DAPI staining-based fluorescence microscopic analysis; assay type: functional, cell-based; outline: as §1
HeLa [6] = test: Induction of morphological changes in human HeLa cells assessed as rounded cells at IC50 after 24 hrs by phase contrast microscopic analysis; assay type: functional, cell-based; outline: as §2
HeLa [7] = test: Induction of morphological changes in human HeLa cells assessed as swollen cells at IC50 after 24 hrs by phase contrast microscopic analysis; assay type: functional, cell-based; outline: as §2
HeLa [8] = test: Induction of apoptosis in human HeLa cells assessed as apoptotic body formation at IC50 by DAPI staining-based fluorescence microscopic analysis; assay type: functional, cell-based; outline: as §1
HeLa [9] = test: Induction of apoptosis in human HeLa cells assessed as nuclear shrinkage at IC50 by DAPI staining-based fluorescence microscopic analysis; assay type: functional, cell-based; outline: as §1
HeLa [10] = test: Induction of ROS generation in human HeLa cells at IC50 after 3 hrs by DCFH-DA dye-based flow cytometric analysis; assay type: functional, cell-based
Outline: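 Harvested, washed twice in PBS, then 5 µM DCFH-DA (final) in DMEM for 10 min at 37°C. Flow cytometry at ex 485 / em 530 nm on 20000 cells per sample. Output is % of cells with DCF green fluorescence.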

HeLa [11] = test: Induction of morphological changes in human HeLa cells assessed as cell shrinkage at IC50 after 24 hrs by phase contrast microscopic analysis; assay type: functional, cell-based; outline: as §2
HeLa [12] = test: Induction of morphological changes in human HeLa cells assessed as disintegrated membrane at IC50 after 24 hrs by phase contrast microscopic analysis; assay type: functional, cell-based; outline: as §2
HeLa [13] = test: Induction of apoptosis in human HeLa cells assessed as increase in caspase3 levels at IC50 after 24 hrs by Western blot analysis; assay type: functional, cell-based
Outline: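 Extracts of treated cells quantified by Bradford assay. 50 μg protein run on 12% SDS-PAGE and transferred to nitrocellulose. Blocked in 5% skim milk in PBS for 1 h at room temperature, primary antibody overnight, goat anti-mouse 1:2000. Three independent experiments in triplicate.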

HeLa [14] = test: Induction of apoptosis in human HeLa cells at IC50 after 48 hrs by Annexin V-FITC/propidium iodide staining based flow cytometric analysis (reference value: 100%); assay type: functional
HeLa [15] = test: Induction of apoptosis in human HeLa cells assessed as late apoptotic cells level at IC50 after 48 hrs by Annexin V-FITC/propidium iodide staining based flow cytometric analysis (reference value: %); assay type: functional
HeLa [16] = test: Induction of apoptosis in human HeLa cells assessed as viable cells level at IC50 after 48 hrs by Annexin V-FITC/propidium iodide staining based flow cytometric analysis (reference value: 77.09%); assay type: functional
HeLa [17] = test: Induction of apoptosis in human HeLa cells assessed as early apoptotic cells level at IC50 after 48 hrs by Annexin V-FITC/propidium iodide staining based flow cytometric analysis (reference value: 0%); assay type: functional
HeLa [18] = test: Induction of apoptosis in human HeLa cells assessed as necrotic cells level at IC50 after 48 hrs by Annexin V-FITC/propidium iodide staining based flow cytometric analysis (reference value: %); assay type: functional

Compound	hemolysis [1]	Activity (HeLa [2])	Activity (HeLa [3])	IC50 (HeLa [3])	Activity (HeLa [4])	Activity (HeLa [5])	Activity (HeLa [6])	Activity (HeLa [7])	Activity (HeLa [8])	Activity (HeLa [9])	Activity (HeLa [10])	Activity (HeLa [11])	Activity (HeLa [12])	Activity (HeLa [13])	Activity (HeLa [14])	Activity (HeLa [15])	Activity (HeLa [16])	Activity (HeLa [17])	Activity (HeLa [18])
O=C1c2cccc([N+](=O)[O-])c2NC[C@@]12[C@H](c1ccc(Cl)cc1)[C@@H](c1ccccc1)N[C@]21C(=O)Nc2ccc(Br)cc21	< 7%	Active	Dose-dependent effect	23 µM	Active	Active	Active	Active	Active	Active	Active	Active	Active	–	–	–	–	–	–
COc1ccc([C@@H]2[C@@H](c3ccccc3)N[C@]3(C(=O)Nc4ccc(Br)cc43)[C@]23CNc2c(cccc2[N+](=O)[O-])C3=O)cc1	< 7%	Active	Dose-dependent effect	19 µM	Active	Active	Active	Active	Active	Active	Active	Active	Active	–	–	–	–	–	–
COc1cccc2c1C(=O)c1c(O)c3c(c(O)c1C2=O)C[C@@](O)(C(=O)CO)C[C@@H]3O[C@H]1C[C@H](N)[C@H](O)[C@H](C)O1 [DOXORUBICIN]	–	–	Dose-dependent effect	14 µM	–	–	–	–	–	–	–	–	–	–	–	–	–	–	–
O=C1c2cccc([N+](=O)[O-])c2NC[C@@]12[C@H](c1ccc(F)cc1)[C@@H](c1ccccc1)N[C@]21C(=O)Nc2ccc(F)cc21	–	–	Dose-dependent effect	20 µM	–	–	–	–	–	–	–	–	–	–	–	–	–	–	–
COc1ccc([C@@H]2[C@@H](c3ccccc3)N[C@]3(C(=O)Nc4ccc(Cl)cc43)[C@]23CNc2c(cccc2[N+](=O)[O-])C3=O)cc1	< 7%	Active	Dose-dependent effect	16 µM	Active	Active	Active	Active	Active	Active	Active	Active	Active	Active	95.68%	1.42%	2.44%	85.33%	0%
O=C1c2cccc([N+](=O)[O-])c2NC[C@@]12[C@H](c1ccc(F)cc1)[C@@H](c1ccccc1)N[C@]21C(=O)Nc2ccc(Cl)cc21	–	–	Dose-dependent effect	27 µM	–	–	–	–	–	–	–	–	–	–	–	–	–	–	–
O=C1c2cccc([N+](=O)[O-])c2NC[C@@]12[C@H](c1ccc(F)cc1)[C@@H](c1ccccc1)N[C@]21C(=O)Nc2ccc(Br)cc21	–	–	Dose-dependent effect	26 µM	–	–	–	–	–	–	–	–	–	–	–	–	–	–	–
O=C1c2cccc([N+](=O)[O-])c2NC[C@@]12[C@H](c1ccc(Br)cc1)[C@@H](c1ccccc1)N[C@]21C(=O)Nc2ccc(Br)cc21	–	–	Dose-dependent effect	25 µM	–	–	–	–	–	–	–	–	–	–	–	–	–	–	–
O=C1c2cccc([N+](=O)[O-])c2NC[C@@]12[C@H](c1ccc(Br)cc1)[C@@H](c1ccccc1)N[C@]21C(=O)Nc2ccc(F)cc21	–	–	Dose-dependent effect	26 µM	–	–	–	–	–	–	–	–	–	–	–	–	–	–	–
O=C1c2cccc([N+](=O)[O-])c2NC[C@@]12[C@H](c1ccc(Cl)cc1)[C@@H](c1ccccc1)N[C@]21C(=O)Nc2ccc(F)cc21	–	–	Dose-dependent effect	25 µM	–	–	–	–	–	–	–	–	–	–	–	–	–	–	–
O=C1c2cccc([N+](=O)[O-])c2NC[C@@]12[C@H](c1ccc(Br)cc1)[C@@H](c1ccccc1)N[C@]21C(=O)Nc2ccc(Cl)cc21	< 7%	Active	Dose-dependent effect	21 µM	Active	Active	Active	Active	Active	Active	Active	Active	Active	–	–	–	–	–	–
O=C1c2cccc([N+](=O)[O-])c2NC[C@@]12[C@H](c1ccc(Cl)cc1)[C@@H](c1ccccc1)N[C@]21C(=O)Nc2ccc(Cl)cc21	< 7%	Active	Dose-dependent effect	18 µM	Active	Active	Active	Active	Active	Active	Active	Active	Active	–	–	–	–	–	–
COc1ccc([C@@H]2[C@@H](c3ccccc3)N[C@]3(C(=O)Nc4ccc(F)cc43)[C@]23CNc2c(cccc2[N+](=O)[O-])C3=O)cc1	–	–	Dose-dependent effect	24 µM	–	–	–	–	–	–	–	–	–	–	–	–	–	–	–

Reference: ChEMBL document CHEMBL4368887, “Synthesis and X-ray study of dispiro 8-nitroquinolone analogues and their cytotoxic properties against human cervical cancer HeLa cells” (Medchemcomm, 2019)
